Laboratory results from publication PMC3229621 (Biochemical pharmacology, 2011).

Legend:
[1] = target: T1, CYP26A1 (Homo sapiens, UniProt O43174); test: Depletion of 4-OH-RA, 18-OH-RA and 4-oxo-RA by recombinant CYP26A1; assay type: in vitro ADME; settings: for kdep (depletion rate constant): CYP26A1, 200 nM initial substrate, mono-exponential decay; for fold efficiency of CYP26A1 over CYP26B1 in depleting substrate: CYP26A1 vs CYP26B1
T1 sequence (O43174 1-497): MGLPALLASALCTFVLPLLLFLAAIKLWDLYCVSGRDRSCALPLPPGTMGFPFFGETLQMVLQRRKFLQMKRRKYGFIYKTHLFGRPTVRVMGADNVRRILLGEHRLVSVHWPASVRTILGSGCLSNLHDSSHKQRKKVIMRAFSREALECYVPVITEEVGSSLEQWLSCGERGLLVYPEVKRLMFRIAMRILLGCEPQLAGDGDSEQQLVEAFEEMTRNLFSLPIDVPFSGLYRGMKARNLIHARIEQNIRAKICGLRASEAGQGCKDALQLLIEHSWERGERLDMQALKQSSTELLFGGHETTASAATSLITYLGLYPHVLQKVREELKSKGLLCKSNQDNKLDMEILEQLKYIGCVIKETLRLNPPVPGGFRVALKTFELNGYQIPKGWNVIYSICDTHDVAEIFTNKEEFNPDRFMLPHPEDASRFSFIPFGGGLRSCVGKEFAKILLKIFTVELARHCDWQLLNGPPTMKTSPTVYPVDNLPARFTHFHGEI

[2] = target: T2, CYP26B1 (Homo sapiens, UniProt Q9NR63); test: Depletion of 4-OH-RA, 18-OH-RA and 4-oxo-RA by recombinant CYP26B1; assay type: in vitro ADME; settings: 200 nM initial substrate, mono-exponential decay
T2 sequence (Q9NR63 1-512): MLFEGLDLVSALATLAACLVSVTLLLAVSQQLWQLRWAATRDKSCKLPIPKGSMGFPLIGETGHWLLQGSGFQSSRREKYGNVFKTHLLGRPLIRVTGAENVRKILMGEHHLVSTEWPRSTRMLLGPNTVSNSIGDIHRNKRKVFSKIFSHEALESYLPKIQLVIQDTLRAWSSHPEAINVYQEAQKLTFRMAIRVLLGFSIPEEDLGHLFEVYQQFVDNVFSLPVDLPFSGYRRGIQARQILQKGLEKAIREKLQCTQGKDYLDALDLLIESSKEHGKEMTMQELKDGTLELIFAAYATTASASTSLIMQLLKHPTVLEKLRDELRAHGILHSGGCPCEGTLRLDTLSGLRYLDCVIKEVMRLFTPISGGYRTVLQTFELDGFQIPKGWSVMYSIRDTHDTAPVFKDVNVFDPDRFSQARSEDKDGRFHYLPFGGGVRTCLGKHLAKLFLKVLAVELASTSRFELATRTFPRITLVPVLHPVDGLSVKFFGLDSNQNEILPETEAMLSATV

[3] = target: T2, CYP26B1; test: Kinetics of 4-OH-RA and 18-OH-RA formation from atRA by recombinant CYP26B1; settings: substrate atRA
[4] = tested on: CYP3As and CYP2C8; settings: by CYP3As and CYP2C8; cited from earlier work
[5] = target: T3, purified CYP26B1 (Homo sapiens, UniProt Q9NR63); test: Ligand-induced binding spectra with purified CYP26B1
T3 sequence (Q9NR63 1-512): T2 sequence (Q9NR63 1-512)
How it was run: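 Human CYP26B1 expressed in Sf9 insect cells, solubilized with NP40 and cholate, and purified on a Talon cobalt affinity column. Active P450 was quantified by CO difference spectrum. Enzyme at 235 pmol/mL in 100 mM KPi (pH 7.4) with 20% glycerol; absolute spectrum recorded first. Test ligand was added to test and reference cuvettes in 12.5 nM steps until saturation and maximal absorbance change.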

[6] = target: T1, CYP26A1; test: Kinetics of 4-OH-RA and 18-OH-RA formation from atRA by recombinant CYP26A1
[7] = substrate: CC1=C(/C=C/C(C)=C/C=C/C(C)=C/C(=O)O)C(C)(C)CCC1; test: cells, lysate or membranes named; settings: other: substrate atRA, 37.0 °C

CC1=C(/C=C/C(C)=C/C=C/C(C)=C/C(=O)O)C(C)(C)CCC1O (centres unmarked) [4-OH-RA]
kdep (depletion rate constant) [1]: 0.00167 ± 0.00017 s⁻¹
fold efficiency of CYP26A1 over CYP26B1 in depleting substrate [1]: 2–4 fold
kdep (depletion rate constant) [2]: 0.0005 ± 0.00017 s⁻¹

CC1=C(/C=C/C(C)=C/C=C/C(C)=C/C(=O)O)C(C)(C)CCC1=O [4-oxo-RA]
kdep (depletion rate constant) [1]: 0.00083 ± 0.00017 s⁻¹
fold efficiency of CYP26A1 over CYP26B1 in depleting substrate [1]: 2–4 fold
kdep (depletion rate constant) [2]: 0.00033 ± 0 s⁻¹

CC1=C(/C=C/C(C)=C/C=C/C(C)=C/C(=O)O)C(C)(C)CCC1 [atRA, All-trans-retinoic acid]
18-OH-RA formation by CYP26B1 [3]: could be detected but the formation was insufficient to determine kinetic constants
Vmax of CYP26B1 mediated 4-OH-RA formation relative to CYP26A1 [3]: 10%
fold higher intrinsic clearance by CYP26B1 than by CYP3A4 and CYP2C8 [3]: approximately 100 fold
Clint, 4-OH RA formation ([3]; CYP26B1): 43 µL/min/pmol P450
Vmax, 4-OH RA formation ([3]; CYP26B1): 0.81 ± 0.2 pmol/min/pmol P450
Vmax for atRA hydroxylation [4]: 2–5 pmol/min/pmol P450
intrinsic clearance of atRA metabolism [4]: 0.2–0.4 µL/min/pmol P450
binding of atRA with CYP26B1 (magnitude of difference spectrum) ([5]; atRA concentration dependent): tight binding
ligand-induced difference spectrum type ([5]; purified CYP26B1 235 pmol/mL, atRA 10 nM to 500 nM, low-to-high spin shift of heme iron): type I difference spectrum
fold efficiency of CYP26A1 over CYP26B1 in overall depletion of atRA ([6]; formation of multiple primary metabolites (4-OH-RA, 18-OH-RA and 16-OH-RA)): approximately 20 fold
Km for CYP26A1 relative to CYP26B1 ([6]; substrate atRA): two-fold higher
Clint, 4-OH RA formation ([6]; substrate atRA, CYP26A1): 190 µL/min/pmol P450
Clint, 18-OH RA formation ([6]; substrate atRA, CYP26A1): 102 µL/min/pmol P450
Vmax, 4-OH RA formation ([6]; substrate atRA, CYP26A1): 9.5 ± 2.2 pmol/min/pmol P450
Vmax, 18-OH RA formation ([6]; substrate atRA, CYP26A1): 5.0 ± 0.5 pmol/min/pmol P450
lower Vmax for 18-OH-RA formation compared to 4-OH-RA formation ([6]; substrate atRA, CYP26A1): 45%

CC(/C=C/C1=C(CO)CCCC1(C)C)=C\C=C\C(C)=C\C(=O)O [18-OH-RA, 18-hydroxyretinoic acid]
kdep (depletion rate constant) [1]: 0.002 ± 0.00017 s⁻¹
fold efficiency of CYP26A1 over CYP26B1 in depleting substrate [1]: 2–4 fold
kdep (depletion rate constant) [2]: 0.0005 ± 0.00017 s⁻¹

B1: CYP26B1 (Homo sapiens) (protein)
chain: T2 sequence (Q9NR63 1-512)
kcat ([7]; CYP26B1): 0.8 pmol/min/pmol P450
kcat ([7]; CYP26B1, abstract): 0.8 pmol/min/pmol

B2: CYP26A1 (Homo sapiens) (protein)
chain: T1 sequence (O43174 1-497)
kcat ([7]; CYP26A1): 10 pmol/min/pmol P450
kcat ([7]; CYP26A1, abstract): 10 pmol/min/pmol
